Data: ChEMBL document CHEMBL1671761, “Preclinical characterization of BI 201335, a C-terminal carboxylic acid inhibitor of the hepatitis C virus NS3-NS4A protease” (Antimicrob Agents Chemother, 2010)
pEC50, pIC50, pKi: −log10 of the molar value.

Assays:
Hepatitis C virus [1] = experiment: Inhibition of HCV 1b NS3/4A protease; set-up: species or system Hepatitis C virus subtype 1b; details: read-out: Ki(app)
Summary of the method: (§1)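 Full-length NS3 coexpressed with the 54-residue NS4A, 0.5 nM (2.5 nM for genotype 1a). Substrate was 5 μM anthranilyl-DDIVPAbu[C(O)-O]AMY(3-NO2)TW-OH in 50 mM Tris pH 8.0, 0.25 M citrate, 0.01% dodecylmaltoside, 1 mM TCEP, 5% DMSO. Run at 23°C for 60-70 min, stopped with MES pH 5.8, read by product fluorescence. IC50 converted to apparent Ki via IC50=Ki(1+[S]/Km). Mean ± SD, ≥3 experiments.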

Neutrophil elastase = Neutrophil elastase (Homo sapiens, UniProt P08246); experiment: Inhibition of human leukocyte elastase after 60 mins fluorescence assay
Huh-7 = experiment: Cytotoxicity activity against human HuH7 cells by MTT assay; type: functional
Summary of the method: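 MTT assay in proliferating Huh-7 cells exposed 72 h to serial inhibitor dilutions; formazan read at 570 nm. CC50 taken from percent inhibition.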

[2] = Inhibition of HCV 2a NS3/4A protease; set-up: species or system Hepatitis C virus subtype 2a; details: read-out: Ki(app)
Summary of the method: as §1, with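 “Substrate” for “Full-length NS3 coexpressed with the 54-residue NS4A, 0.5 nM (2.5 nM for genotype 1a). Substrate”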

[3] = Binding affinity to HCV 5a NS3/4A protease; set-up: species or system Hepatitis C virus subtype 5a; details: read-out: Ki(app)
Summary of the method: as §1, with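 “Substrate” for “Full-length NS3 coexpressed with the 54-residue NS4A, 0.5 nM (2.5 nM for genotype 1a). Substrate”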

Hepatitis C virus [4] = experiment: Antiviral activity against HCV 1a infected in Huh7 cells assessed as inhibition of viral replication after 72 hrs by RT-PCR; type: functional, organism-based, Hepacivirus hominis; details: subtype 1a, Huh-7, 72 h
Summary of the method: (§2)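 Huh-7-derived subgenomic replicon cells of genotype 1a or 1b, grown in DMEM/10% FBS with G418. Replicon RNA was quantified by TaqMan real-time RT-PCR against an in vitro-transcribed RNA standard curve and normalized to total RNA (RiboGreen).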

Cathepsin B = Cathepsin B (Homo sapiens, UniProt P07858); experiment: Inhibition of human CatB after 60 mins fluorescence assay
[5] = Apparent permeability from apical to basolateral side in human Caco2 cells; type: ADME, cell-based; details: Caco-2, read-out: permeability
Summary of the method: (§3)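 Caco-2 monolayers were differentiated 23-25 days on Transwell inserts. After 30 min at 37°C, compound was added to the donor side (apical for A-to-B, basolateral for B-to-A). Receiver sampled at 0, 1, 2, 3 h; analysed by HPLC.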

[6] = Apparent permeability from basolateral to apical side in human Caco2 cells; type: ADME, cell-based; details: Caco-2, read-out: permeability; summary of the method: as §3
[7] = Inhibition of HCV 2b NS3/4A protease; set-up: species or system Hepatitis C virus subtype 2b; details: read-out: Ki(app)
Summary of the method: as §1, with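 “Substrate” for “Full-length NS3 coexpressed with the 54-residue NS4A, 0.5 nM (2.5 nM for genotype 1a). Substrate”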

[8] = Inhibition of HCV 1a NS3/4A protease; set-up: species or system Hepatitis C virus subtype 1a; details: read-out: Ki(app)
Summary of the method: as §1, with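 “Substrate” for “Full-length NS3 coexpressed with the 54-residue NS4A, 0.5 nM (2.5 nM for genotype 1a). Substrate”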

[9] = Inhibition of HCV 4a NS3/4A protease; set-up: species or system Hepatitis C virus subtype 4a; details: read-out: Ki(app)
Summary of the method: as §1, with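 “Substrate” for “Full-length NS3 coexpressed with the 54-residue NS4A, 0.5 nM (2.5 nM for genotype 1a). Substrate”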

[10] = Inhibition of HCV 3a NS3/4A protease; set-up: species or system Hepatitis C virus subtype 3a; details: read-out: Ki(app)
Summary of the method: as §1, with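 “Substrate” for “Full-length NS3 coexpressed with the 54-residue NS4A, 0.5 nM (2.5 nM for genotype 1a). Substrate”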

[11] = Inhibition of HCV 6a NS3/4A protease; set-up: species or system Hepatitis C virus subtype 6a; details: read-out: Ki(app)
Summary of the method: as §1, with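 “Substrate” for “Full-length NS3 coexpressed with the 54-residue NS4A, 0.5 nM (2.5 nM for genotype 1a). Substrate”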

Hepatitis C virus [12] = experiment: Antiviral activity against HCV 1b infected in Huh7 cells assessed as inhibition of viral replication after 72 hrs by RT-PCR; type: functional, organism-based, Hepacivirus hominis; details: genotype 1b, Huh-7, 72 h; summary of the method: as §2
[13] = Clearance in Sprague-Dawley rat liver microsomes; type: ADME, Microsome; details: read-out: QH
Summary of the method: (§4)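 Male liver microsomes (Sprague-Dawley rat, beagle dog, human, rhesus monkey) at 1 mg microsomal protein in 1 ml of 0.066 M Tris pH 7.4 with 2.5 mM NADPH. Initial compound concentration was 2 μM. Incubations ran at 37°C and were started with NADPH. Samples were taken at 0, 10 and 20 min and quenched with an equal volume of 1:1 acetonitrile-methanol. Supernatants were analysed by HPLC and clearance calculated by the Obach method.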

[14] = Clearance in human liver microsomes; type: ADME, Microsome; details: read-out: QH; summary of the method: as §4

Sequence of Neutrophil elastase (P08246 whole entry): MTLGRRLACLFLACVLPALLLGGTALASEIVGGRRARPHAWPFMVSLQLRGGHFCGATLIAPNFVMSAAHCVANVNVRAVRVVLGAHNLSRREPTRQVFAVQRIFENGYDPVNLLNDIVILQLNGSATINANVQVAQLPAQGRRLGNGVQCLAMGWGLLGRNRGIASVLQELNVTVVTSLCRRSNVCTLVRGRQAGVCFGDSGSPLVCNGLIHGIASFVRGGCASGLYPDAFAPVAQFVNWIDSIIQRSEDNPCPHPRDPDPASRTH

Structure (SMILES)	pKi (Hepatitis C virus [1])	pIC50 (Neutrophil elastase)	CC50 (Huh-7)	pKi [2]	pKi [3]	pEC50 (Hepatitis C virus [4])	pIC50 (Cathepsin B)	Papp A→B [5]	Papp B→A [6]	pKi [7]	pKi [8]	pKi [9]	pKi [10]	pKi [11]	pEC50 (Hepatitis C virus [12])	hepatic extraction ratio [13]	hepatic extraction ratio [14]
CC(C)(C)NC(=O)N[C@H](C(=O)N1C[C@H]2[C@@H]([C@H]1C(=O)NC(CC1CCC1)C(=O)C(N)=O)C2(C)C)C(C)(C)C (stereo partly specified) [BOCEPREVIR]	8.70	4.77	> 70 µM	8.14	7.74	6.26	5.21	0.6 ×10⁻⁶ cm/s	23 ×10⁻⁶ cm/s	7.55	8.96	8.07	7.64	8.64			
CCC[C@H](NC(=O)[C@@H]1[C@H]2CCC[C@H]2CN1C(=O)[C@@H](NC(=O)[C@@H](NC(=O)c1cnccn1)C1CCCCC1)C(C)(C)C)C(=O)C(=O)NC1CC1	8.36	6.17	37 µM	7.82	6.96	6.15	5.64	4.1 ×10⁻⁶ cm/s	23 ×10⁻⁶ cm/s	7.14	8.49	7.30	6.80	8.35	6.27	0.41	0.64
